Measurements as given in ChEMBL document CHEMBL4130629 (J Med Chem, 2018).
Converted amounts (≈) assume the structure as drawn.

Experiments:
[1] = Aqueous solubility of the compound; format: physicochemical; settings: buffer
[2] = test system: Human immunodeficiency virus 1; assay: Antiviral activity against ENV pseudotyped CCR5-tropic HIV1 […] infected in human HeLa67 cells after 3 days by luciferase reporter gene assay; format: functional, organism-based; settings: Human immunodeficiency virus 1, HeLa67, 72 h
Procedure, shortened: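 Single-cycle infection with env-deleted, luciferase-reporter HIV-1 pseudotyped with the JRFL (CCR5) envelope, supplied by transfection; viral titers normalized by luminescence without compound. HeLa 67 cells were infected in the presence of compounds given as 3-fold serial dilutions made from 30 mM DMSO stocks.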

[3] = Metabolic stability in human liver microsomes assessed as parent compound remaining after 10 mins; format: ADME, microsome; settings: read-out: Stability
Procedure, shortened: (§1)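 Compound at 3 μM was incubated with human or rat liver microsomes, and the percentage of parent compound remaining was measured after 10 min.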

MT2 = assay: Cytotoxicity against human MT2 cells assessed as decrease in cell viability after 3 days […]; format: functional; settings: MT2, 72 h
[4] = Permeability in human Caco2 cells; format: ADME, cell-based; settings: Caco-2, read-out: permeability
[5] = Volume of distribution at steady state in Sprague-Dawley rat at 1 mg/kg, iv; format: ADME, organism-based; settings: in vivo, read-out: Vdss
Procedure, shortened: (§2)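 Male Sprague-Dawley rats (300−350 g) with jugular vein and/or bile duct cannulas, n = 3 per route; dosed as a solution in PEG-400/ethanol (90/10). The iv dose was 1 mg/kg given as a 0.5 min bolus, with jugular blood sampled from 2 to 1440 min. The po dose was 5 mg/kg after an overnight fast, sampled from 15 to 1440 min. Plasma was taken from EDTA blood.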

[6] = Oral bioavailability in Sprague-Dawley rat at 5 mg/kg; format: ADME, organism-based; settings: in vivo; procedure, shortened: as §2
[7] = AUC in Sprague-Dawley rat at 5 mg/kg, po after 24 hrs; format: ADME, organism-based; parameters: time < 24 hr, dose 5 mg/kg, route oral; settings: in vivo; procedure, shortened: as §2
[8] = Half life in Sprague-Dawley rat at 1 mg/kg, iv; format: ADME, organism-based; settings: in vivo
[9] = Metabolic stability in rat liver microsomes assessed as parent compound remaining after 10 mins; format: ADME, microsome; settings: read-out: Stability; procedure, shortened: as §1
[10] = Half life in rat liver microsomes; format: ADME, microsome
[11] = Half life in human liver microsomes; format: ADME, microsome
[12] = Clearance in Sprague-Dawley rat at 1 mg/kg, iv; format: ADME, organism-based; settings: in vivo
Cytochrome P450 3A4 = Cytochrome P450 3A4 (Homo sapiens, UniProt P08684); assay: Inhibition of CYP3A4 (unknown origin); format: ADME
[13] = target: T1, Alkaline phosphatase, placental type (Homo sapiens, UniProt P05187); assay: Prodrug activation assessed as human placental alkaline phosphatase mediated BMS-626529 formation; settings: isolated protein
[14] = Prodrug activation in Sprague-Dawley rat plasma assessed as BMS-626529 formation at <= 25 mg/kg, po after 3 hrs; format: organism-based; settings: in vivo
Procedure, shortened: (§3)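 Rats were dosed orally with parent (solution in PEG-400/EtOH/0.1 N NaOH at ≤25 mg/kg; suspension at 200 mg/kg) or with prodrug as an aqueous solution. Plasma AUC of the parent drug was compared between the two.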

[15] = target: T1, Alkaline phosphatase, placental type; assay: Prodrug activation in human hepatocytes assessed as BMS-626529 formation; format: cell-based
[16] = Prodrug activation in beagle dog plasma assessed as BMS-626529 formation 125 mg/kg, po bid; format: organism-based, Canis lupus familiaris; settings: in vivo
[17] = Aqueous solubility of the compound at pH 1.5 to 8.2; format: physicochemical; settings: buffer
Procedure, shortened: (§4)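 Aqueous solubility was measured across pH 1.5–8.2 at room temperature. Solution stability under acidic and neutral conditions, and solid-state stability, were followed for at least 24 h at 37 °C.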

[18] = Stability of the compound under neutral condition at 37 degC after 24 hrs; format: physicochemical; procedure, shortened: as §4
[19] = Stability of the compound under acidic condition at 37 degC after 24 hrs; format: physicochemical; procedure, shortened: as §4
[20] = Stability of the compound in solid state at 37 degC after 24 hrs; format: physicochemical; procedure, shortened: as §4
[21] = Prodrug activation in beagle dog plasma assessed as BMS-626529 formation 46 mg/kg, po bid; format: organism-based, Canis lupus familiaris; settings: in vivo
Homo sapiens = assay: Prodrug activation in normal healthy human assessed as BMS-626529 formation at 100 to 1000 mg dosed as standard capsule formulation; format: organism-based; settings: in vivo, po
Procedure, shortened: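 Single ascending dose phase 1 trial in normal healthy volunteers: prodrug given as a standard capsule at 100, 200, 400, 600, 800 and 1000 mg. Plasma exposure of the parent drug was measured.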

[22] = Prodrug activation in Sprague-Dawley rat plasma assessed as BMS-626529 formation at 200 mg/kg, po after 3 hrs; format: organism-based; settings: in vivo; procedure, shortened: as §3
Canis familiaris = assay: Toxicity in beagle dog assessed as rapid emesis at 250 mg/kg, po qd; format: organism-based, Canis lupus familiaris; settings: in vivo

T1 sequence (P05187 whole entry): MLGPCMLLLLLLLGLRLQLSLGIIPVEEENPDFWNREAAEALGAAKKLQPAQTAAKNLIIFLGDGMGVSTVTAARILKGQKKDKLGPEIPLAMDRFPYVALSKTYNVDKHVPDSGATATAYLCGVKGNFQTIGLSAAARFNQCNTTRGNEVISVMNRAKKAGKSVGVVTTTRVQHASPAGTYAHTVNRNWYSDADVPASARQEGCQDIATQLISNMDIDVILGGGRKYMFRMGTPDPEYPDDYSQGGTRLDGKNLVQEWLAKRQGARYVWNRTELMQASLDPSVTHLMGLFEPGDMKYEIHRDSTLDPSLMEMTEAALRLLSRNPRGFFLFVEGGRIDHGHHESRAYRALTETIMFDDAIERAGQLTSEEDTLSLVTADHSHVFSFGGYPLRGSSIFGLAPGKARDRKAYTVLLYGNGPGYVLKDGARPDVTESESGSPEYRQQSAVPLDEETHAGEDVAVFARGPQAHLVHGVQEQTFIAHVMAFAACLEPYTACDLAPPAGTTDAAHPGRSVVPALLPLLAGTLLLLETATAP
Sequence of Cytochrome P450 3A4 (P08684 whole entry): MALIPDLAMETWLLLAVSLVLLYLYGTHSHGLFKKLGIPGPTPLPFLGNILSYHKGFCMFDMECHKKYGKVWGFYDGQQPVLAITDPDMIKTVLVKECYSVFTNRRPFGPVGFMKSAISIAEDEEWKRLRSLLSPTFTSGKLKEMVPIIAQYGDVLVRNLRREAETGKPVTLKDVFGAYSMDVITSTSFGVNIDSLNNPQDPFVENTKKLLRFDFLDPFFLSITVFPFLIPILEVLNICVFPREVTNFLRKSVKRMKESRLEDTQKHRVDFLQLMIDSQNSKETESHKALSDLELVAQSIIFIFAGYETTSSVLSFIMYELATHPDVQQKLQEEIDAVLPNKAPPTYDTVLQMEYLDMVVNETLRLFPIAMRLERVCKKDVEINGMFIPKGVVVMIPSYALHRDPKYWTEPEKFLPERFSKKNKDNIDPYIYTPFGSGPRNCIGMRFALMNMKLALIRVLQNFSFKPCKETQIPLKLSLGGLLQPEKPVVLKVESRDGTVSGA

SMILES	EC50 [2]	remaining at 10 min [3]	CC50 (MT2)	Papp [4]	Vd [5]	bioavailability [6]	AUC at 24 h [7]	half-life [8]	remaining at 10 min [9]	half-life [10]	half-life [11]	also measured
COc1cnc(-n2ccc(C)n2)c2[nH]cc(C(=O)C(=O)N3CCN(C(=O)c4ccccc4)CC3)c12	0.05 nM	80%	130000 to 154000 nM	26 ×10⁻⁶ cm/s	0.23 L/kg	43.7%	15.7 µM·h	0.9 h	100%	–	–	solubility [1]: 17 µg/mL (≈ 36 µM)
COc1cnc(-c2cncnc2)c2[nH]cc(C(=O)C(=O)N3CCN(C(=O)c4ccccc4)CC3)c12	0.51 nM	–	> 300000 nM	1.5 to 4.9 ×10⁻⁶ cm/s	–	–	–	–	–	> 1.67 h	> 1.67 h	–
COc1cnc(-n2cccn2)c2[nH]cc(C(=O)C(=O)N3CCN(C(=O)c4ccccc4)CC3)c12	0.58 nM	–	288000 nM	< 1.5 ×10⁻⁶ cm/s	0.48 L/kg	77.1%	25.6 µM·h	1.8 h	–	> 1.67 h	> 1.67 h	clearance [12]: 5.6 mL/min/kg
COc1cnc(-c2cncc(=O)[nH]2)c2[nH]cc(C(=O)C(=O)N3CCN(C(=O)c4ccccc4)CC3)c12	0.21 nM	100%	> 300000 nM	6.6 ×10⁻⁶ cm/s	0.18 L/kg	0.43%	0.13 µM·h	0.8 h	100%	–	> 1.67 h	clearance [12]: 5.6 mL/min/kg
COc1cnc(-n2cncn2)c2[nH]cc(C(=O)C(=O)N3CCN(C(=O)c4ccccc4)CC3)c12	0.09 nM	83%	> 300000 nM	14.6 ×10⁻⁶ cm/s	0.4 L/kg	90%	48.7 µM·h	2.6 h	97%	–	–	IC50 (Cytochrome P450 3A4): 1000 nM
COc1cnc(-n2cnc(C)n2)c2c1c(C(=O)C(=O)N1CCN(C(=O)c3ccccc3)CC1)cn2COP(=O)(O)O.NC(CO)(CO)CO [FOSTEMSAVIR TROMETHAMINE]	–	–	–	–	–	–	–	–	–	–	–	Drug metabolism [13]: Metabolite_Detected; Drug metabolism [14]: Metabolite_Detected; Drug metabolism [15]: Metabolite_Detected; Drug metabolism [16]: Metabolite_Detected; solubility [17]: > 11000 µg/mL; Stability [18]: Stable; Stability [19]: Stable; Stability [20]: Stable; Drug metabolism [21]: Metabolite_Detected; Drug metabolism (Homo sapiens): Dose-dependent effect; Drug metabolism [22]: Metabolite_Detected; Activity (Canis familiaris): Toxic
O=C(C(=O)N1CCN(C(=O)c2ccccc2)CC1)c1c[nH]c2ccccc12	–	–	–	> 10 ×10⁻⁶ cm/s	–	–	–	–	–	> 1.67 h	> 1.67 h	–
